Assay [1] is described as follows: reduced viability of SK-BR-3 breast cancer cells – cell-based, 24 h, human, pilot screen (AID 572;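 active = viability at or below 10% of carrier control in both of two separate runs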;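 note: compound exposure lasted between 18 and 24 h rather than exactly 24 h; 100% = carrier-treated control wells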). The note with it: SK-BR-3 viability, CellTiter-Glo luminescence, at 10 µM, stronger effect = lower value. (In ATP-based viability assays light output follows the ATP content of the culture.)
Assay [2] in a line: HUVEC growth inhibition – cell-based, human, primary screen (AID 575;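 active = viability at or below 30% in both replicate assays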;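 note: 100% = median of untreated cell wells with 0.1% DMSO on each plate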). Particulars: HUVEC proliferation, CellTiter-Glo luminescence, 72 h; at 10 µM; stronger effect = lower value. Put shortly: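 Test system: HUVEC primary cells. Quantity: 1250 endothelial cells in each well. Dosing: single-point 10 µM, DMSO 0.1% final. Incubation: 72 h treatment at 37 °C. Measured by: CTG luminescence. Control set: DMSO cell controls and MePR drug controls. Plate: collagen-coated 384-well format.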

Assay [3] in a line: H69AR cell proliferation blockers – human, duplicate replicates, primary screen (AID 580;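 active = viability at or under a set limit in both replicates, limit being median viability minus 3 SD, cut at about 48% in these data, passing the limit was not always enough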;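 note: 100% = mean luminescence of untreated wells and 0% = no signal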). The note with it: H69AR lung tumor cells viability, ATP luminescence, 72 h; at 10 µM; stronger effect = lower value.
Assay [4] in a line: MRP1 drug-resistance reversers in H69AR cells – cell-based, doxorubicin co-treatment, pilot screen (AID 601;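 active = viability loss from added drug above about 55%, and viability with drug at most 40%, in both replicates, limit read from the data, passing the limit was not always enough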). Particulars: CellTiter-Glo, 72 h, at 10 µM; for differential viability (reversal): stronger effect = higher value.
A short description of assay [5]: yeast transport mutant growth inhibition pilot in 384-well plates, post-Golgi transport modulator project (AID 636; in the data active = inhibition above about 31%). Particulars: absorbance 615 nm, about 18 h, stronger effect = higher value.
Assay [6] can be described thus: growth suppression of yeast trafficking mutant, preliminary HTS, modulators of trafficking downstream of Golgi apparatus project, 1536-format plate, OD 615 nm (AID 637). The note with it: yeast transport mutant growth, absorbance 615 nm, 18 h; stronger effect = higher value.
[7] abbreviates: H69AR cells + 2 uM doxorubicin, measured here: viability with 2 uM doxorubicin, stronger effect = lower value.
The mark [8] stands for this setting: H69AR cells, compound alone cytotoxicity.

Each structure is given as a SMILES string. The source made the active and inactive calls. Cut-off read from the data, not from the text of the source, unless noted: active = inhibition above about 30%; inactive = the rest.

Usually viability stands for a read-out of living cells in per cent, often relative to untreated cells. Broadly, the inhibition is the drop in the measured response relative to a control, in per cent.

As to `CCOC(=O)c1ccc(NS(=O)(=O)c2ccc3c(c2)CCCN3C(C)=O)cc1`, the viability was 118% (inactive) in assay [1]; 104% (inactive) in assay [2]; 89.8% (inactive) in assay [3]; 98.7% in assay [4] (setting [7]); 89.8% in assay [4] (setting [8]). In assay [4] (H69AR cells + 2 uM doxorubicin), the differential viability (reversal) is -8.91% (inactive). The inhibition in assay [5] was 0.91% (inactive); in assay [6] it was -0.16% (inactive).
Turning to `NC(CO)C(=O)NNCc1ccc(O)c(O)c1O` (stereo unspecified), the viability in assay [1] is 97% (inactive); in assay [2], 82.9% (inactive); in assay [3], 98.7% (inactive); in assay [4] (setting [7]), 90.5%; in assay [4] (setting [8]) it was 98.7%. For the same molecule, in assay [4] (H69AR cells + 2 uM doxorubicin), the differential viability (reversal) was 8.12% (inactive). For the same molecule, the inhibition is -3.51% (inactive) in assay [5] and -2.67% (inactive) in assay [6].
Regarding `O=C(NCC(=O)N(Cc1cccs1)C(C(=O)NC1CCCC1)c1ccncc1)c1ccco1` (stereo unspecified), the viability was 102% (inactive) in assay [1]; 109% (inactive) in assay [2]; 85.7% (inactive) in assay [3]; 83.5% in assay [4] (setting [7]); 85.7% in assay [4] (setting [8]). The differential viability (reversal) in assay [4] (H69AR cells + 2 uM doxorubicin) was 2.2% (inactive). In addition, the inhibition in assay [5] is -0.54% (inactive); in assay [6], 16.4% (inactive).
Turning to `O=C(C1CCCO1)N1CCN(S(=O)(=O)c2ccccc2)CC1` (stereo unspecified), the viability is 79% (inactive) in assay [1]; 98.1% (inactive) in assay [2]; 99.1% (inactive) in assay [3]; 105% in assay [4] (setting [7]); 99.1% in assay [4] (setting [8]). Moreover, the differential viability (reversal) in assay [4] (H69AR cells + 2 uM doxorubicin) was -6.22% (inactive). The figures for the inhibition in assay [5] and in assay [6] were -6.3% (inactive) and 3.27% (inactive), respectively.
For the molecule `O=c1c2cnn(-c3ccccc3)c2ncn1/N=C/c1ccncc1`, the viability is 125% (inactive) in assay [1]; 108% (inactive) in assay [2]; 101% (inactive) in assay [3]; 82.2% in assay [4] (setting [7]); 101% in assay [4] (setting [8]). For the same molecule, the differential viability (reversal) in assay [4] (H69AR cells + 2 uM doxorubicin) is 18.9% (inactive). Besides, the inhibition in assay [5] was -5.07% (inactive); in assay [6], -4.91% (inactive).
Turning to `COc1ccc(CN2C(=O)[C@@H]3C(c4ccc(F)cc4)=NO[C@@H]3C2=O)cc1`, the viability is 91% (inactive) in assay [1]; 114% (inactive) in assay [2]; 89.1% (inactive) in assay [3]; 85.6% in assay [4] (setting [7]); 89.1% in assay [4] (setting [8]). Further, the differential viability (reversal) in assay [4] (H69AR cells + 2 uM doxorubicin) is 3.49% (inactive). Also, the inhibition in assay [5] was -6.62% (inactive); in assay [6], 1.64% (inactive).
As for `O=C(c1ccccc1)c1ccc(N2CCNCC2)cc1`, the viability in assay [1] is 129% (inactive); in assay [2] it was 96.4% (inactive); in assay [3], 84.5% (inactive); in assay [4] (setting [7]) it was 89.9%; in assay [4] (setting [8]), 84.5%. In addition, the differential viability (reversal) in assay [4] (H69AR cells + 2 uM doxorubicin) is -5.36% (inactive). The inhibition is -2.05% (inactive) in assay [5] and 6.91% (inactive) in assay [6].
As to `COc1ccccc1OCCCn1c(=O)oc2ccccc21`, the viability in assay [1] was 154% (inactive); in assay [2] it was 90.1% (inactive); in assay [3] it was 98.2% (inactive); in assay [4] (setting [7]), 86.3%; in assay [4] (setting [8]), 98.2%. For the same molecule, the differential viability (reversal) in assay [4] (H69AR cells + 2 uM doxorubicin) is 11.9% (inactive). Further, the figures for the inhibition in assay [5] and in assay [6] were -1.56% (inactive) and 2.79% (inactive), respectively.
As for `Cc1csc(NC(=O)c2ccoc2C)n1`, the viability in assay [1] is 103% (inactive); in assay [2], 84.6% (inactive); in assay [3], 86.3% (inactive); in assay [4] (setting [7]), 91.8%; in assay [4] (setting [8]) it was 86.3%. Moreover, in assay [4] (H69AR cells + 2 uM doxorubicin), the differential viability (reversal) was -5.44% (inactive). Further, the inhibition in assay [5] was -4.66% (inactive); in assay [6], -8.39% (inactive).
On to `CC(Sc1nnnn1C)C(=O)Nc1ccc(Oc2ccccc2)cc1` (stereo unspecified), for which the viability in assay [1] was 92% (inactive); in assay [2] it was 87.8% (inactive); in assay [3], 97.8% (inactive); in assay [4] (setting [7]), 86.8%; in assay [4] (setting [8]), 97.8%. Also, the differential viability (reversal) in assay [4] (H69AR cells + 2 uM doxorubicin) is 11% (inactive). Also, the inhibition in assay [5] was -7.53% (inactive); in assay [6] it was 0.97% (inactive).
Take `COc1ccc(C/C(O)=C(\C#N)c2nc3ccccc3s2)cc1`: the viability in assay [1] was 86% (inactive); in assay [2], 48.8% (inactive); in assay [3], 83.1% (inactive); in assay [4] (setting [7]) it was 91.3%; in assay [4] (setting [8]) it was 83.1%. For the same molecule, in assay [4] (H69AR cells + 2 uM doxorubicin), the differential viability (reversal) was -8.21% (inactive). Moreover, the inhibition in assay [5] was -2.93% (inactive); in assay [6] it was 0.36% (inactive).
For `Cc1nc2sccn2c(=O)c1CCN1CCC(=C(c2ccc(F)cc2)c2ccc(F)cc2)CC1`, the viability in assay [1] was 111% (inactive); in assay [2], 11.5% (active); in assay [3], 85.7% (inactive); in assay [4] (setting [7]), 87.8%; in assay [4] (setting [8]), 85.7%. Also, in assay [4] (H69AR cells + 2 uM doxorubicin), the differential viability (reversal) was -2.19% (inactive). For the same molecule, the values for the inhibition in assay [5] and in assay [6] were 1.04% (inactive) and 6.17% (inactive), respectively.
